Experimental data reported in ChEMBL document CHEMBL1125885, “Dopamine autoreceptor agonists as potential antipsychotics. 3.6-Propyl-4,5,5a,6,7,8-hexahydrothiazolo[4,5-f]quinolin-2-amine” (J Med Chem, 1991).
One block for each compound: values may come before it.

Experiments:
D(1A) dopamine receptor = D(1A) dopamine receptor (Rattus norvegicus, UniProt P18901); experiment: In vitro binding affinity towards dopamine receptor D1 in rat striatal membrane using [3H]-SCH- 23390; format: cell membranes, Striatum
Summary of the method: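 Dopamine D1 binding in rat striatal membranes with the selective D1 antagonist [3H]SCH23390. IC50 comes from four or five compound concentrations, each run in triplicate, fitted by nonlinear regression.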

Mus musculus = experiment: Effective dose required to inhibit the Locomotor activity in mouse after ip administration.; format: functional
[1] = target: D(2) dopamine receptor (Rattus norvegicus) (UniProt P61169); experiment: Compound at 10E-5 M was tested in vitro for binding affinity towards dopamine receptor D2 in rat striatal membrane by using [3H]spiperone as radioligand; format: cell membranes; conditions: Striatum
Rattus norvegicus [2] = experiment: Effective dose required to inhibit the Locomotor activity in Rat after po administration.; format: functional
D(2) dopamine receptor = D(2) dopamine receptor (Rattus norvegicus, UniProt P61169); experiment: Binding affinity towards dopamine receptor D2 in rat striatal membrane using [3H]spiperone; format: cell membranes, Striatum
Rattus norvegicus [3] = experiment: Effective dose required to inhibit the Locomotor activity in rat after po administration.; format: functional
Summary of the method: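 Inhibition of spontaneous locomotor activity in rats after oral dosing. ED50 is generated from four to six doses, with 5-12 animals per dose.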

Rattus norvegicus [4] = experiment: Effective dose for the reversal of the increase in DOPA levels in the striatum of GBL-treated rats after ip administration; format: functional
Summary of the method: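 Male Long-Evans rats got test compound ip 1 h before sacrifice, GBL 750 mg/kg ip 30 min before and NSD 1015 100 mg/kg ip 25 min before. Striatal DOPA was measured by HPLC with electrochemical detection, n = 4 or 5 rats. ED50 (95% CI) is the dose reversing the GBL-induced DOPA rise; percent reversal at a single test dose is given otherwise.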

Rattus norvegicus [5] = experiment: Percentage inhibition of DA neural firing after administration the compound at a dose of 2.5 mg/Kg through ip route in rats.; format: functional; conditions: for inhibition in vivo at 2.5 mg/kg: Rattus norvegicus, ip
Rattus norvegicus [6] = experiment: Dose to effect on Brain DOPA synthesis upon ip administration.; format: functional
Summary of the method: (§1)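 Rats were dosed with NSD 1015 at 100 mg/kg ip 25 min before sacrifice and received no GBL. Test compound was given ip 1 h before sacrifice. Striatal DOPA was measured by HPLC with electrochemical detection and expressed as percent of control, n = 4 rats. Significance was set at p < 0.05 vs control.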

Rattus norvegicus [7] = experiment: Compound was tested for stimulation of locomotor activity after sc administration in rat; format: functional
Rattus norvegicus [8] = species on record: Rattus norvegicus; experiment: Compound was tested for effect on brain DOPA synthesis in the striatum of NSD 1015 rat; format: functional; summary of the method: as §1
Rattus norvegicus [9] = experiment: Compound was tested for inhibition of locomotor activity after sc administration in rat; format: functional
Summary of the method: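 Spontaneous exploratory locomotor activity in rats after sc dosing. […] 5-12 animals were used per dose.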

Rattus norvegicus [10] = experiment: Values for the reversal of the increase in DOPA levels in the striatum of GBL-treated rats after ip administration; format: functional
Summary of the method: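 Male Long-Evans rats received test compound ip 1 h before sacrifice, GBL 750 mg/kg ip 30 min before, and NSD 1015 100 mg/kg ip 25 min before. Striatal DOPA was quantified by HPLC with electrochemical detection, n = 4 or 5 rats. ED50 (95% CI) is the dose reversing the GBL-induced DOPA rise.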

[11] = Minimal effective oral dose that induced EPS signs in at least one squirrel monkey upon peroral administration.; format: functional, Cercopithecidae
[12] = Compound was tested for inhibition of Sidman conditioned avoidance in squirrel monkeys upon peroral administration; format: functional; conditions: po
Summary of the method: (§2)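 Sidman avoidance in squirrel monkeys with oral dosing. ED50 (95% CL) is derived from three doses, with four animals tested per dose.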

Rattus norvegicus [13] = experiment: Values for the reversal of the increase in DOPA levels in the striatum of GBL-treated rats after ip administration of 10 mg/Kg; format: functional
Summary of the method: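 Male Long-Evans rats were given the compound ip at 10 mg/kg 1 h before sacrifice. GBL (750 mg/kg ip) was given 30 min and NSD 1015 (100 mg/kg ip) 25 min before sacrifice. Striatal DOPA was measured by HPLC with electrochemical detection. The value is the percent reversal of the GBL-induced DOPA increase; n = 4 or 5 rats.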

Rattus norvegicus [14] = species on record: Rattus norvegicus; experiment: The compound was tested for effect on brain DOPA synthesis in the striatum of NSD 1015 rat; format: functional; summary of the method: as §1
[15] = Compound was tested for inhibition of Sidman conditioned avoidance in squirrel monkeys upon peroral administration.; format: functional; conditions: Cercopithecidae, po; summary of the method: as §2
Rattus norvegicus [16] = experiment: Percentage inhibition of DA neural firing after administration the compound at a dose of 0.25 mg/kg through ip route in rats.; format: functional; conditions: route intraperitoneal
[17] = Mus musculus, ip, read-out: ED50
[18] = Rattus norvegicus, po, read-out: ED50
[19] = Rattus norvegicus, sc, read-out: ED50

Sequence of D(2) dopamine receptor (Rattus norvegicus) (P61169 whole entry): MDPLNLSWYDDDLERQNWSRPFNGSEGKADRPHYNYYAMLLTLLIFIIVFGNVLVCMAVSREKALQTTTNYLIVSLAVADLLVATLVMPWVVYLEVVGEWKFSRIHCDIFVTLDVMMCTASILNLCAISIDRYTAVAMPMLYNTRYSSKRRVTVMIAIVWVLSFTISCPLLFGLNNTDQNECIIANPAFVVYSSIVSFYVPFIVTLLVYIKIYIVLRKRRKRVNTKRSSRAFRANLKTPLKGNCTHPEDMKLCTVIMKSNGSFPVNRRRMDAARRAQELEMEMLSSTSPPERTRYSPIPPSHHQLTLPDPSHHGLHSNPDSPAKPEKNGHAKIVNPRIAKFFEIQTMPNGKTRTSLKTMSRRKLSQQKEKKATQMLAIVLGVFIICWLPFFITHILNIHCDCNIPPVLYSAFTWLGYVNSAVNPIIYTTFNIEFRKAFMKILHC
Sequence of D(1A) dopamine receptor (P18901 whole entry): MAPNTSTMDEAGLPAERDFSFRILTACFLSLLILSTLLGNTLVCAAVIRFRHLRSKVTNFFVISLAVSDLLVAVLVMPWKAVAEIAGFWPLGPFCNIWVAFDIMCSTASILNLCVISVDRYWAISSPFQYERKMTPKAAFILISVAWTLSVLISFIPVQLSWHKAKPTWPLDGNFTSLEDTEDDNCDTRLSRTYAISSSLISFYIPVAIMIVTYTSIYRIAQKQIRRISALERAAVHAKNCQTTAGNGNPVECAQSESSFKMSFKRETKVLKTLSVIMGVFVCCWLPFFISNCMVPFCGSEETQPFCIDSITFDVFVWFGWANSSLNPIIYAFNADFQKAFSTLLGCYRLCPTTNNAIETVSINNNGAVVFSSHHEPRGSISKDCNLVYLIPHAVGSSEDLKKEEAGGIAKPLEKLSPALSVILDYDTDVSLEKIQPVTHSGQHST
Sequence of D(2) dopamine receptor (P61169 whole entry): as the sequence (P61169 whole entry) above

Structure (SMILES): CCCN1CCC2=C(CCc3sc(N)nc32)C1
IC50 (D(1A) dopamine receptor): 10 µM
ED50 (Mus musculus; [17]): 18.8 mg/kg

Structure (SMILES): CCCN1CCC2=C(C1)c1nc(N)sc1CC2
IC50 (D(1A) dopamine receptor): > 10 µM

Structure (SMILES): CCCN1CCC=C2c3nc(N)sc3CCCC21 (stereo not drawn)
inhibition [1]: 18%
ED50 (Mus musculus; [17]): > 20 mg/kg
ED50 (Rattus norvegicus [2]; [18]): > 30 mg/kg

IC50 (D(1A) dopamine receptor): 10 µM
IC50 (D(2) dopamine receptor): 0.574 µM
Structure (SMILES): CCCN1CCC=C(c2csc(N)n2)C1
ED50 (Mus musculus; [17]): 4.3 mg/kg
ED50 (Rattus norvegicus [3]): 3.1 mg/kg
ED50 (Rattus norvegicus [4]): 1.3 mg/kg
inhibition in vivo at 2.5 mg/kg (Rattus norvegicus [5]): 100%

Structure (SMILES): CCCN1CC=C2c3nc(N)sc3CCC2C1 (stereo not drawn)
IC50 (D(1A) dopamine receptor): > 10 µM
ED50 (Mus musculus; [17]): > 30 mg/kg

Structure (SMILES): CCCN1CCCC2c3nc(N)sc3CCCC21 (stereo not drawn)
inhibition [1]: 10%
ED50 (Mus musculus; [17]): > 30 mg/kg

Structure (SMILES): CCCN1CCC=C2c3nc(N)sc3CCC21 (racemic)
IC50 (D(1A) dopamine receptor): > 10 µM
ED50 (Mus musculus; [17]): 9.4 mg/kg
Dose (Rattus norvegicus [6]): 5 mg/kg
ED50 (Rattus norvegicus [2]; [18]): 18.9 mg/kg
ED50 (Rattus norvegicus [7]; [19]): 14.5 mg/kg
Control (Rattus norvegicus [8]): 63%
ED50 (Rattus norvegicus [9]; [19]): 0.9 mg/kg
ED50 (Rattus norvegicus [10]): 4 mg/kg
inhibition in vivo at 2.5 mg/kg (Rattus norvegicus [5]): 100%
EPS MED [11]: >10 mg/kg
ED50 [12]: 11.2 mg/kg

Structure (SMILES): CCCN1CCCC(c2cccc(O)c2)C1 (single isomer, unassigned; (+))
Reversal (Rattus norvegicus [13]): 58%
ED50 (Rattus norvegicus [7]; [19]): 5.8 mg/kg
ED50 (Rattus norvegicus [9]; [19]): 3 mg/kg
inhibition in vivo at 2.5 mg/kg (Rattus norvegicus [5]): 100%

Structure (SMILES): Nc1nc2c(s1)CCC1NCCCC21 (stereo in doubt; 26) [listing 1 of 2 here]
ED50 (Mus musculus; [17]): > 30 mg/kg

Structure (SMILES): Nc1nc2c(s1)CCC1NCCCC21 (stereo in doubt; 26) [listing 2 of 2 here]
inhibition [1]: 14%

Structure (SMILES): Nc1nc2c(s1)CCC1NCCCC21 (stereo in doubt; 27)
inhibition [1]: 10%

Structure (SMILES): CCCN1CCCC2c3nc(N)sc3CCC21 (stereo in doubt; 28) [listing 1 of 2 here]
ED50 (Mus musculus): >30 mg/kg

Structure (SMILES): CCCN1CCCC2c3nc(N)sc3CCC21 (stereo in doubt; 28) [listing 2 of 2 here]
inhibition [1]: 16%

Structure (SMILES): CCCN1CCCC2c3nc(N)sc3CCC21 (stereo in doubt; 29)
IC50 (D(1A) dopamine receptor): > 10 µM
IC50 (D(2) dopamine receptor): 1.24 µM
ED50 (Mus musculus): 7 mg/kg
Reversal (Rattus norvegicus [13]): 100%
inhibition in vivo at 2.5 mg/kg (Rattus norvegicus [5]): 94%

Structure (SMILES): CCCN1CCC=C2c3nc(N)sc3CC[C@@H]21 (stereo in doubt; (+)-6)
IC50 (D(1A) dopamine receptor): > 10 µM
ED50 (Mus musculus): 3.7 mg/kg
Dose (Rattus norvegicus [6]): 2.5 mg/kg
ED50 (Rattus norvegicus [2]): 7 mg/kg
Control (Rattus norvegicus [14]): 52.4%
ED50 (Rattus norvegicus [7]): 6.8 mg/kg
ED50 (Rattus norvegicus [9]): 0.3 mg/kg
ED50 (Rattus norvegicus [10]): 1.3 mg/kg
Inhibition (Rattus norvegicus [5]): 91%
EPS MED [11]: >30 mg/kg
ED50 [12]: 8.3 mg/kg

Structure (SMILES): CCCN1CCC=C2c3nc(N)sc3CC[C@@H]21 (stereo in doubt; (-)-6)
ED50 (Mus musculus): 20.4 mg/kg
Reversal (Rattus norvegicus [13]): 14%
Dose (Rattus norvegicus [6]): 20 mg/kg
ED50 (Rattus norvegicus [2]): >30 mg/kg
ED50 (Rattus norvegicus [7]): >30 mg/kg
Control (Rattus norvegicus [8]): 153.2%
ED50 (Rattus norvegicus [9]): 2.5 mg/kg
Inhibition (Rattus norvegicus [5]): 22%
ED50 [15]: > 30 mg/kg

Structure (SMILES): CN1CCc2cccc3c2[C@H]1Cc1ccc(O)c(O)c1-3 [APOMORPHINE]
ED50 (Mus musculus; [17]): 6.9 mg/kg
ED50 (Rattus norvegicus [3]): > 30 mg/kg
ED50 (Rattus norvegicus [7]; [19]): 0.07 mg/kg
ED50 (Rattus norvegicus [9]; [19]): 0.03 mg/kg
inhibition in vivo at 0.25 mg/kg (Rattus norvegicus [16]): 100%

Structure (SMILES): CSc1ccc2c(c1)N(CCC1CCCCN1C)c1ccccc1S2 (stereo not drawn) [THIORIDAZINE]
EPS MED [11]: <2.5 mg/kg
ED50 [12]: 3.9 mg/kg
